Measured values published in ChEMBL document CHEMBL4316610, “Synthesis and Biological Studies of (+)-Liquiditerpenoic Acid A (Abietopinoic Acid) and Representative Analogues: SAR Studies” (J Nat Prod, 2019).
Active and inactive are the calls of the source. No cut-off for these calls is given here.

Assays:
[1] = target: T1, GABA-A receptor; alpha-1/beta-2/gamma-2 (Homo sapiens) (UniProt P14867+P47870+P18507); assay: (§1) Modulation of recombinant wild type GABAA receptor alpha1beta2gamma2S (unknown origin) expressed in Xenopus laevis oocytes assessed as increase in GABA-evoked chloride current at -70 mV holding potential by two-microelectrode voltage clamp assay; assay type: cell-based
Method in brief: (§2)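 Two-microelectrode voltage clamp of Xenopus laevis oocytes expressing α1β2γ2S GABA_A receptors, held at -70 mV. GABA EC5 (4-5 μM), determined individually for each oocyte, applied for 20 s alone or co-applied with compound at 10 and 100 μM; potentiation of GABA-evoked current measured. Dehydroabietic acid as positive control; mean ± SEM from at least three oocytes and two oocyte batches.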

[2] = target: T2, GABA-A receptor; alpha-1/beta-2/gamma-2 (Homo sapiens, UniProt P14867+P18507+P47870); assay: as §1; assay type: cell-based; method in brief: as §2
T2 sequence (P14867 whole entry): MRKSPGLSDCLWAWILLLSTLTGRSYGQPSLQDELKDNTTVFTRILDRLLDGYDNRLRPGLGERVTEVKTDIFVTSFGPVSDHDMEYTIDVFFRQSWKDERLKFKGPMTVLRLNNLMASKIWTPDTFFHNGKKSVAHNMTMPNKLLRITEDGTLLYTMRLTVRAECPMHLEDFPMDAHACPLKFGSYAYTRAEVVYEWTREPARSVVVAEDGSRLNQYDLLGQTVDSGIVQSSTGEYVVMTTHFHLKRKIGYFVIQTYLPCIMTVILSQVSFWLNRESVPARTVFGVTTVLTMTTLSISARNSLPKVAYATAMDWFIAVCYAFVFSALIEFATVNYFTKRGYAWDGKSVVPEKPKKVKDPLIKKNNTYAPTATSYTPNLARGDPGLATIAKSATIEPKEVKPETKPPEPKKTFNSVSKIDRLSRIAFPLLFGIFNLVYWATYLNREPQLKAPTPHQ
T2 sequence (P47870 whole entry): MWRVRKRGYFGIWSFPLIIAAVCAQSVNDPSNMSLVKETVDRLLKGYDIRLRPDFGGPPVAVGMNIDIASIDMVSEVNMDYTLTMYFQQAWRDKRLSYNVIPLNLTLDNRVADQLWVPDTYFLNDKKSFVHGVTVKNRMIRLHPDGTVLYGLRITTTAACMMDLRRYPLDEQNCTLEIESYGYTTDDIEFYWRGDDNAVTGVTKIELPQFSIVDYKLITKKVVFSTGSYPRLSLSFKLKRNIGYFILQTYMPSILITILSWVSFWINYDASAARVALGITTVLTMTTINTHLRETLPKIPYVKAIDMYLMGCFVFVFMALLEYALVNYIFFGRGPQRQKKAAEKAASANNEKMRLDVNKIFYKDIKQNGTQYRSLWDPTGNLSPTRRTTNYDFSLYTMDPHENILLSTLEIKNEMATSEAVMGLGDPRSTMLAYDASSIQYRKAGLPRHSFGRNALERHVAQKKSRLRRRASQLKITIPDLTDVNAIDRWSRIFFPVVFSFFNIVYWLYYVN
T2 sequence (P18507 whole entry): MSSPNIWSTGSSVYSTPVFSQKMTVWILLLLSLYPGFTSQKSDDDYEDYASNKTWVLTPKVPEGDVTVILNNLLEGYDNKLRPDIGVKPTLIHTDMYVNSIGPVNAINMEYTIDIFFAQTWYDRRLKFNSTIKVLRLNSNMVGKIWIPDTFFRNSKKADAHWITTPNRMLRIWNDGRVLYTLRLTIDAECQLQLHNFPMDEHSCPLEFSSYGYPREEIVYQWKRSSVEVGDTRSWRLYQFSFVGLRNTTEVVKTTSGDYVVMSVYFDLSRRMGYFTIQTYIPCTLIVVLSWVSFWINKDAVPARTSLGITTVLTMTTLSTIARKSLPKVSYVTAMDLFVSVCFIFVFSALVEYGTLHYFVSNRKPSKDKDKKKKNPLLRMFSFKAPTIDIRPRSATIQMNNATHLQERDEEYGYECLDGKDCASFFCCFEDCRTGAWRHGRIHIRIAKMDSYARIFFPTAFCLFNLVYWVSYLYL

[3] = target: T1, GABA-A receptor; alpha-1/beta-2/gamma-2 (Homo sapiens); assay: Modulation of recombinant wild type GABAA receptor alpha1beta2gamma2S (unknown origin) expressed in Xenopus laevis oocytes assessed as increase in GABA-evoked chloride current at 10 uM at -70 mV holding potential by two-microelectrode voltage clamp assay relative to control; assay type: cell-based
Method in brief: (§3)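 Two-microelectrode voltage clamp at -70 mV on Xenopus laevis oocytes expressing α1β2γ2S GABA-A receptors. GABA EC5 (4-5 μM), set individually for each oocyte, applied for 20 s alone, then co-applied with compound at 10 or 100 μM. Potentiation of GABA-evoked current is reported. Dehydroabietic acid served as positive control. Mean ± SEM from at least three oocytes and two oocyte batches.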

[4] = target: T1, GABA-A receptor; alpha-1/beta-2/gamma-2 (Homo sapiens); assay: Modulation of recombinant wild type GABAA receptor alpha1beta2gamma2S (unknown origin) expressed in Xenopus laevis oocytes assessed as increase in GABA-evoked chloride current at 100 uM at -70 mV holding potential by two-microelectrode voltage clamp assay relative to control; assay type: cell-based; method in brief: as §3
A549 = assay: Antiproliferative activity against human A549 cells after 48 hrs by SRB assay; assay type: functional; conditions: A549, 48 h
HBL-100 = assay: Antiproliferative activity against human HBL100 cells after 48 hrs by SRB assay; assay type: functional; conditions: HBL-100, 48 h
HeLa = assay: Antiproliferative activity against human HeLa cells after 48 hrs by SRB assay; assay type: functional
SW1573 = assay: Antiproliferative activity against human SW1573 cells after 48 hrs by SRB assay; assay type: functional; conditions: SW1573, 48 h
T47D = assay: Antiproliferative activity against human T47D cells after 48 hrs by SRB assay; assay type: functional
WiDr = assay: Antiproliferative activity against human WiDr cells after 48 hrs by SRB assay; assay type: functional
[5] = Cytotoxicity against mouse J774 cells assessed as reduction in cell viability after 48 hrs by resazurin dye-based fluorometric analysis
Method in brief: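 The CC50 is taken as the concentration giving a 50% reduction in cell viability of treated cultures compared with untreated cells.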

Leishmania amazonensis [6] = assay: Antileishmanial activity against Leishmania amazonensis MHOM/Br/79/Mari promastigotes after 48 hrs by resazurin dye-based fluorometric analysis; assay type: functional, organism-based; conditions: Leishmania amazonensis, MHOM/Br/79/Mari, 48 h; read-out: IC50
Method in brief: (§4)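 The IC50 is taken as the compound concentration giving a 50% reduction in parasites, reported with SD.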

Leishmania guyanensis [7] = assay: Antileishmanial activity against Leishmania guyanensis 141/93 promastigotes after 48 hrs by resazurin dye-based fluorometric analysis; assay type: functional, organism-based; conditions: Leishmania guyanensis, 141/93, 48 h; read-out: IC50; method in brief: as §4
Leishmania donovani = assay: Antileishmanial activity against Leishmania donovani MHOM/IN/80/DD8 promastigotes after 48 hrs by resazurin dye-based fluorometric analysis; assay type: functional, organism-based; conditions: Leishmania donovani, MHOM/IN/80/DD8, 48 h; method in brief: as §4
Leishmania infantum [8] = assay: Antileishmanial activity against Leishmania infantum MCAN/ES/96/BCN150 promastigotes after 48 hrs by resazurin dye-based fluorometric analysis; assay type: functional, organism-based; conditions: Leishmania infantum, MCAN/ES/96/BCN150, 48 h; read-out: IC50; method in brief: as §4
[9] = Selectivity index, ratio of CC50 for mouse J774 cells to IC50 for Leishmania amazonensis MHOM/Br/79/Mari promastigotes; assay type: toxicity; conditions: read-out: Ratio CC50/IC50
[10] = Selectivity index, ratio of CC50 for mouse J774 cells to IC50 for Leishmania guyanensis 141/93 promastigotes; assay type: toxicity; conditions: read-out: Ratio CC50/IC50
[11] = Selectivity index, ratio of CC50 for mouse J774 cells to IC50 for Leishmania donovani MHOM/IN/80/DD8 promastigotes; assay type: toxicity; conditions: read-out: Ratio CC50/IC50
[12] = Selectivity index, ratio of CC50 for mouse J774 cells to IC50 for Leishmania infantum MCAN/ES/96/BCN150 promastigotes; assay type: toxicity; conditions: read-out: Ratio CC50/IC50
Leishmania amazonensis [13] = assay: Antileishmanial activity against Leishmania amazonensis MHOM/Br/79/Mari amastigotes infected in mouse J774 cells after 48 hrs by resazurin dye-based fluorometric analysis; assay type: functional, organism-based; conditions: J774, 48 h
Leishmania infantum [14] = assay: Antileishmanial activity against Leishmania infantum MCAN/ES/96/BCN150 amastigotes infected in mouse J774 cells after 48 hrs by resazurin dye-based fluorometric analysis; assay type: functional, organism-based; conditions: MCAN/ES/96/BCN150, J774, 48 h
[15] = Selectivity index, ratio of CC50 for mouse J774 cells to IC50 for Leishmania amazonensis MHOM/Br/79/Mari amastigotes infected in mouse J774 cells; assay type: toxicity, cell-based; conditions: read-out: Ratio CC50/IC50
Method in brief: (§5)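 CC50: concentration giving 50% reduction of viability in treated cells relative to untreated; IC50: concentration giving 50% reduction in parasites; SI = CC50/IC50.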

[16] = Selectivity index, ratio of CC50 for mouse J774 cells to IC50 for Leishmania infantum MCAN/ES/96/BCN150 amastigotes infected in mouse J774 cells; assay type: toxicity, cell-based; conditions: read-out: Ratio CC50/IC50; method in brief: as §5
NALM-6 [17] = assay: Antiproliferative activity against human NALM6 cells after 72 hrs by CellTiter-Glo luminescent cell viability assay; assay type: functional, cell-based; conditions: NALM-6, 72 h
[18] = Antiproliferative activity against mouse leukemia cells overexpressing BCR/ABL after 72 hrs by CellTiter-Glo luminescent cell viability assay; assay type: functional, cell-based
KOPN-8 [19] = assay: Antiproliferative activity against human KOPN8 cells after 72 hrs by CellTiter-Glo luminescent cell viability assay; assay type: functional, cell-based; conditions: KOPN-8, 72 h
SUP-B15 = assay: Antiproliferative activity against human SUP-B15 cells after 72 hrs by CellTiter-Glo luminescent cell viability assay; assay type: functional, cell-based; conditions: SUP-B15, 72 h
UoC-B1 = assay: Antiproliferative activity against human UOCB1 cells after 72 hrs by CellTiter-Glo luminescent cell viability assay; assay type: functional, cell-based; conditions: UoC-B1, 72 h
BJ = assay: Antiproliferative activity against human BJ cells after 72 hrs by CellTiter-Glo luminescent cell viability assay; assay type: ADME, cell-based
NALM-6 [20] = assay: Induction of apoptosis in human NALM6 cells after 24 hrs by Annexin V-FITC/propidium iodide staining-based flow cytometric analysis; assay type: functional, cell-based
Method in brief: (§6)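 Phosphatidylserine exposure read by Annexin V-FITC/propidium iodide flow cytometry; DNA content by PI staining for cell-cycle distribution.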

KOPN-8 [21] = assay: Induction of apoptosis in human KOPN8 cells assessed as late apoptotic cells at 20 uM after 32 hrs by Annexin V-FITC/propidium iodide staining-based flow cytometric analysis relative to control; assay type: functional
NALM-6 [22] = assay: Cell cycle arrest in human NALM6 cells assessed as accumulation at G0/G1 phase at 10 uM after 24 hrs by propidium iodide staining-based flow cytometric analysis; assay type: functional; method in brief: as §6
NALM-6 [23] = assay: Cell cycle arrest in human NALM6 cells assessed as accumulation at G2/M phase at 10 uM after 24 hrs by propidium iodide staining-based flow cytometric analysis; assay type: functional; method in brief: as §6
Leishmania guyanensis [24] = assay: Potency index, ratio of miltefosine IC50 to compound IC50 for Leishmania guyanensis 141/93 promastigotes after 48 hrs by resazurin dye-based fluorometric analysis; assay type: functional
[25] = read-out: log(1/IC50) (converted)

Activity [3] [%] | Activity [4] [%] | Compound | CC50 at 48 h [5] [µM] | IC50 (Leishmania amazonensis [6]) [µM] | IC50 (Leishmania guyanensis [7]) [µM] | IC50 (Leishmania donovani; read-out: IC50) [µM] | IC50 (Leishmania donovani; [25]) [µM] | IC50 (Leishmania infantum [8]) [µM] | selectivity ratio [9] | selectivity ratio [10] | selectivity ratio [11] | selectivity ratio [12] | also measured
187 | 841 | CC(C)C1=CC2=CC[C@H]3[C@](C)(C(=O)O)CCC[C@]3(C)C2CC1 (some centres undefined) |  |  |  |  |  |  |  |  |  |  | Emax [1]: 398%; EC50 [2]: 8.7 µM
2.7 | -2.9 | COC(=O)[C@]1(C)CCC[C@]2(C)c3cc(C(C)=O)c(C(C)C)cc3CC[C@@H]12 | 130 | 11.6 | 14.2 | 14.8 | 14.8 | 2.5 | 11.2 | 9.1 | 8.8 | 51.8 | GI50 (A549): 18 µM; GI50 (HBL-100): 15 µM; GI50 (HeLa): 11 µM; GI50 (SW1573): 11 µM; GI50 (T47D): 10 µM; GI50 (WiDr): 17 µM; IC50 (Leishmania amazonensis [13]): 31.4 µM; IC50 (Leishmania infantum [14]): 37.2 µM; selectivity ratio [15]: 4.1; selectivity ratio [16]: 3.5
-1 | 46.7 | COC(=O)[C@]1(C)CCC[C@]2(C)c3cc(OC(C)=O)c(C(C)C)cc3C(=O)C[C@@H]12 | 17.8 | 0.65 | 1.3 | 4.4 | 4.38 | 0.7 | 27.4 | 13.6 | 4.1 | 25.4 | EC50 (NALM-6 [17]): 10.7 µM; EC50 [18]: 12.2 µM; EC50 (KOPN-8 [19]): 18.5 µM; EC50 (SUP-B15): 21.7 µM; EC50 (UoC-B1): > 40 µM; EC50 (BJ): Non-Toxic; Activity (NALM-6 [20]): Dose-dependent effect; Activity (KOPN-8 [21]): >85%; Activity (NALM-6 [22]): Active; Activity (NALM-6 [23]): Active; Ratio IC50 (Leishmania guyanensis [24]): 13
